Series [1] is described as follows: folding enthalpy; higher = less favourable; fluorescence melt of hairpins on a sequencing array, two-state fit. The note with it: sodium 0.088 M. The essentials: (§1)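 Folding enthalpy and melting temperature come from bootstrapped two-state fits to Cy3 fluorescence of library hairpins carrying annealed Cy3 and quencher oligos on a sequenced MiSeq flow cell. Imaging was done in 50 mM Na-HEPES pH 8.0, 25 mM NaCl, stepping by 2.5 °C up to 60 °C, and signals were normalised to pre-quench Cy3 and to control constructs. Results of four replicates were combined by inverse variance, and fitted temperatures were raised by 9.35 °C to match UV melts.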

A short description of series [2]: melting temperature; fluorescence melt of hairpins on a sequencing array, two-state fit, raised by 9.35 °C to match UV melts. The following applies: sodium 0.088 M. The gist of the method:
as §1

The values that follow come from the array DNA melting data of Ke et al. (doi:10.1101/2024.01.08.574731).

Consider GATCCTACTGAGGATC ((((((....)))))), for which the folding enthalpy in series [1] was -39.7 kcal/mol. The Tm in series [2] stood at 50.6 °C.
As to GATCCTAGAAGGATC ((((((...)))))), the folding enthalpy in series [1] is -40.9 kcal/mol. Moreover, the Tm in series [2] is 53.4 °C.
For GATCCTAGCAAGGATC ((((((....)))))) the same measures were -33.2 kcal/mol and 52.8 °C.
In the same order, the values of GATCCTATCAAGGATC ((((((....)))))) are -34.3 kcal/mol and 54.6 °C.
Consider GATCCTCAATAGGATC ((((((....)))))), for which the folding enthalpy in series [1] is -34.2 kcal/mol. In series [2], the Tm came out at 49.5 °C.
In the same order, the values of GATCCTCAGTAGGATC ((((((....)))))) are -35.4 kcal/mol and 49.9 °C.
Turning to GATCCTCCAAAGGATC ((((((....)))))), the folding enthalpy in series [1] was -28.8 kcal/mol. In addition, the Tm in series [2] was determined as 50.4 °C.
In the case of GATCCTCCCCAGGATC ((((((....)))))), the folding enthalpy in series [1] was -43.7 kcal/mol. Besides, the Tm in series [2] came to 50.4 °C.
For GATCCTCCCTAGGATC ((((((....)))))) the same measures were -39.7 kcal/mol and 50.8 °C.
In the same order, the values of GATCCTCCGAGGATC ((((((...)))))) are -33.1 kcal/mol and 53.1 °C.
For GATCCTCGAAGGATC ((((((...)))))) the same measures were -26.7 kcal/mol and 50.1 °C.
Consider GATCCTCGATAGGATC ((((((....)))))), for which, in series [1], the folding enthalpy was -29.4 kcal/mol. In addition, the Tm in series [2] was 50.2 °C.
For GATCCTCGCAAGGATC ((((((....)))))) the same measures were -32.6 kcal/mol and 54.8 °C.
GATCCTCGCCAGGATC ((((((....)))))): the folding enthalpy in series [1] was -37.4 kcal/mol. Besides, the Tm in series [2] was 50.7 °C.
Turning to GATCCTCTAAAGGATC ((((((....)))))), the folding enthalpy in series [1] was -39.3 kcal/mol. In series [2], the Tm is 52.4 °C.
Consider GATCCTCTAGAGGATC ((((((....)))))), for which, in series [1], the folding enthalpy was -42.6 kcal/mol. The Tm in series [2] is 56.4 °C.
In the same order, the values of GATCCTGCGAGGATC ((((((...)))))) are -33.7 kcal/mol and 53.9 °C.
For GATCCTGCGTAGGATC ((((((....)))))) the same measures were -44.2 kcal/mol and 51.4 °C.
In the same order, the values of GATCCTGCTGAGGATC ((((((....)))))) are -52.2 kcal/mol and 51.4 °C.
In the case of GATCCTGCTTAGGATC ((((((....)))))), the folding enthalpy in series [1] is -42.9 kcal/mol. Also, in series [2], the Tm was determined as 52.4 °C.
For GATCCTGGAAGGATC ((((((...)))))) the same measures were -31.6 kcal/mol and 62.8 °C.
For GATCCTGGCAGGATC ((((((...)))))) the same measures were -39.7 kcal/mol and 57.7 °C.
As to GATCCTGGCGAGGATC ((((((....)))))), the folding enthalpy in series [1] was -48.3 kcal/mol. For the same sequence, the Tm in series [2] was 54.6 °C.
For GATCCTGTAGAGGATC ((((((....)))))) the same measures were -36 kcal/mol and 55.5 °C.
In the same order, the values of GATCCTGTCAGGATC ((((((...)))))) are -36.7 kcal/mol and 56.5 °C.
Take GATCCTGTCCAGGATC ((((((....)))))): the folding enthalpy in series [1] was -48.3 kcal/mol. Besides, the Tm in series [2] amounted to 58.1 °C.
Take GATCCTGTGAGGATC ((((((...)))))): in series [1], the folding enthalpy is -32.3 kcal/mol. Besides, the Tm in series [2] was 53.3 °C.
As to GATCCTGTTAAGGATC ((((((....)))))), the folding enthalpy in series [1] was -48.7 kcal/mol. Also, the Tm in series [2] worked out at 65.7 °C.
In the same order, the values of GATCCTTAAAAGGATC ((((((....)))))) are -41.7 kcal/mol and 49.7 °C.
Take GATCCTTAATAGGATC ((((((....)))))): the folding enthalpy in series [1] is -39.1 kcal/mol. For the same sequence, the Tm in series [2] worked out at 50.1 °C.
As for GATCCTTACAGGATC ((((((...)))))), the folding enthalpy in series [1] is -34.2 kcal/mol. In addition, the Tm in series [2] came to 56 °C.
In the same order, the values of GATCCTTATGAGGATC ((((((....)))))) are -37.1 kcal/mol and 53.3 °C.
With GATCCTTCAAGGATC ((((((...)))))), the folding enthalpy in series [1] was -36.9 kcal/mol. Also, in series [2], the Tm worked out at 54.7 °C.
For the sequence GATCCTTCATAGGATC ((((((....)))))), in series [1], the folding enthalpy is -39.5 kcal/mol. The Tm in series [2] was found to be 52.4 °C.
In the same order, the values of GATCCTTCGAAGGATC ((((((....)))))) are -49.6 kcal/mol and 54.1 °C.
For GATCCTTCGAGGATC ((((((...)))))) the same measures were -28.7 kcal/mol and 54.4 °C.
For GATCCTTCTGAGGATC ((((((....)))))) the same measures were -38.4 kcal/mol and 53.7 °C.
With GATCCTTGGAGGATC ((((((...)))))), in series [1], the folding enthalpy is -42 kcal/mol. Further, the Tm in series [2] turned out to be 50.4 °C.
Turning to GATCCTTTAAAGGATC ((((((....)))))), in series [1], the folding enthalpy was -40.9 kcal/mol. In series [2], the Tm stood at 53.4 °C.
For GATCCTTTGAAGGATC ((((((....)))))) the same measures were -36 kcal/mol and 52.4 °C.
For GATCCTTTTTAGGATC ((((((....)))))) the same measures were -34.7 kcal/mol and 53.9 °C.
Regarding GATCGAAAGCTCGATC ((((((....)))))), the folding enthalpy in series [1] was -29.6 kcal/mol. Moreover, the Tm in series [2] turned out to be 48.7 °C.
For GATCGAAAGTCGATC ((((((...)))))) the same measures were -30.5 kcal/mol and 48.8 °C.
For GATCGAACAGTCGATC ((((((....)))))) the same measures were -31.4 kcal/mol and 47.7 °C.
For the sequence GATCGAACATCGATC ((((((...)))))), the folding enthalpy in series [1] was -37.3 kcal/mol. Also, the Tm in series [2] turned out to be 49 °C.
In the same order, the values of GATCGAACCTCGATC ((((((...)))))) are -34.4 kcal/mol and 50.7 °C.
For GATCGAAGAATCGATC ((((((....)))))) the same measures were -28.4 kcal/mol and 47.1 °C.
On to GATCGAAGAGTCGATC ((((((....)))))), for which the folding enthalpy in series [1] was -31.6 kcal/mol. For the same sequence, the Tm in series [2] worked out at 47.5 °C.
For GATCGAAGCGTCGATC ((((((....)))))), the folding enthalpy in series [1] was -39.9 kcal/mol. Moreover, the Tm in series [2] came to 51.1 °C.
In the same order, the values of GATCGAAGGTCGATC ((((((...)))))) are -25.6 kcal/mol and 50.9 °C.
Turning to GATCGAAGTGTCGATC ((((((....)))))), in series [1], the folding enthalpy was -42.2 kcal/mol. Also, the Tm in series [2] is 51.2 °C.
For the sequence GATCGAATATCGATC ((((((...)))))), the folding enthalpy in series [1] was -33.4 kcal/mol. In addition, the Tm in series [2] is 50.4 °C.
In the case of GATCGAATCGTCGATC ((((((....)))))), in series [1], the folding enthalpy is -32.1 kcal/mol. Moreover, the Tm in series [2] was 51.4 °C.
In the same order, the values of GATCGAATCTTCGATC ((((((....)))))) are -42.4 kcal/mol and 54.2 °C.
With GATCGAATTTCGATC ((((((...)))))), the folding enthalpy in series [1] was -46.1 kcal/mol. Also, the Tm in series [2] amounted to 51.5 °C.
Regarding GATCGACCAATCGATC ((((((....)))))), in series [1], the folding enthalpy is -34.2 kcal/mol. For the same sequence, in series [2], the Tm was 49 °C.
In the same order, the values of GATCGACCACTCGATC ((((((....)))))) are -38.1 kcal/mol and 50.5 °C.
For GATCGACCAGTCGATC ((((((....)))))) the same measures were -43.9 kcal/mol and 57.4 °C.
For the sequence GATCGACCTATCGATC ((((((....)))))), in series [1], the folding enthalpy was -38.9 kcal/mol. Further, the Tm in series [2] is 51 °C.
In the same order, the values of GATCGACGATCGATC ((((((...)))))) are -20.6 kcal/mol and 49.2 °C.
For GATCGACGGCTCGATC ((((((....)))))) the same measures were -42.7 kcal/mol and 50.5 °C.
For GATCGACGGGTCGATC ((((((....)))))), in series [1], the folding enthalpy is -46 kcal/mol. Further, in series [2], the Tm was 63.3 °C.
For GATCGACTACTCGATC ((((((....)))))) the same measures were -36.5 kcal/mol and 50.7 °C.
As to GATCGAGAATTCGATC ((((((....)))))), the folding enthalpy in series [1] is -39.7 kcal/mol. In addition, in series [2], the Tm turned out to be 57.4 °C.
For GATCGAGATTCGATC ((((((...)))))) the same measures were -41.4 kcal/mol and 50.4 °C.
As for GATCGAGATTTCGATC ((((((....)))))), the folding enthalpy in series [1] was -46.7 kcal/mol. The Tm in series [2] stood at 51.8 °C.
In the case of GATCGAGCACTCGATC ((((((....)))))), the folding enthalpy in series [1] is -42.9 kcal/mol. Moreover, the Tm in series [2] was determined as 57.6 °C.
GATCGAGCATCGATC ((((((...)))))): in series [1], the folding enthalpy is -41.3 kcal/mol. In addition, in series [2], the Tm came to 58.7 °C.
With GATCGAGCCATCGATC ((((((....)))))), the folding enthalpy in series [1] was -39.7 kcal/mol. Besides, the Tm in series [2] turned out to be 59.2 °C.
In the same order, the values of GATCGAGCCTCGATC ((((((...)))))) are -34.9 kcal/mol and 52.8 °C.
As to GATCGAGCCTTCGATC ((((((....)))))), the folding enthalpy in series [1] was -39.5 kcal/mol. Further, the Tm in series [2] came out at 56.4 °C.
For GATCGAGCGCTCGATC ((((((....)))))), the folding enthalpy in series [1] is -44 kcal/mol. Besides, the Tm in series [2] worked out at 62.2 °C.
In the same order, the values of GATCGAGCTGTCGATC ((((((....)))))) are -38.6 kcal/mol and 51.3 °C.
For GATCGAGGAAACTCAATC (((.(((....))).))) the same measures were -10.2 kcal/mol and 25.9 °C.
For GATCGAGGAAACTCGACC (.(((((....))))).) the same measures were -14.8 kcal/mol and 41.4 °C.
Turning to GATCGAGGAAACTTGGTC ((.(.((....)).).)), the folding enthalpy in series [1] was -8.03 kcal/mol. Also, the Tm in series [2] came to 22.6 °C.
